According to ChEMBL document CHEMBL4376902, “CN128: A New Orally Active Hydroxypyridinone Iron Chelator” (J Med Chem, 2020):

How the values were obtained:
Mus musculus [1] = test: Toxicity in mouse assessed as reduction in eosinophils counts at 200 mg/kg, po dosed once daily for 2 months as 5 days per week schedule; details: in vivo, 120 h
[2] = Toxicity in Sprague-Dawley rat assessed as induction of histopathological changes in thymus at 25 to 116 mg/kg, po dosed daily for 4 weeks and measured after additional 4 weeks period in absence of drug; format: organism-based; details: in vivo, 672 h
[3] = Drug level in rat kidney at 150 umol/kg, po measured measured up to 6 hrs by LC-MS/MS analysis; format: ADME, organism-based; details: in vivo
Procedure, shortened: (§1)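 Single oral dose of 150 μmol/kg to SD rats, half male and half female, n=6 per group. Rats decapitated at 10 min, 30 min, 2 h and 6 h. Tissues dissected, saline-washed, weighed and homogenised in acetonitrile/water 1:9 (125 mg/mL). Drug level measured against plasma; mean ± SE.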

Cytochrome P450 1A2 = target: T1, Cytochrome P450 1A2 (Homo sapiens, UniProt P05177); test: Inhibition of CYP1A2 in human liver microsomes; format: ADME
T1 sequence (P05177 whole entry): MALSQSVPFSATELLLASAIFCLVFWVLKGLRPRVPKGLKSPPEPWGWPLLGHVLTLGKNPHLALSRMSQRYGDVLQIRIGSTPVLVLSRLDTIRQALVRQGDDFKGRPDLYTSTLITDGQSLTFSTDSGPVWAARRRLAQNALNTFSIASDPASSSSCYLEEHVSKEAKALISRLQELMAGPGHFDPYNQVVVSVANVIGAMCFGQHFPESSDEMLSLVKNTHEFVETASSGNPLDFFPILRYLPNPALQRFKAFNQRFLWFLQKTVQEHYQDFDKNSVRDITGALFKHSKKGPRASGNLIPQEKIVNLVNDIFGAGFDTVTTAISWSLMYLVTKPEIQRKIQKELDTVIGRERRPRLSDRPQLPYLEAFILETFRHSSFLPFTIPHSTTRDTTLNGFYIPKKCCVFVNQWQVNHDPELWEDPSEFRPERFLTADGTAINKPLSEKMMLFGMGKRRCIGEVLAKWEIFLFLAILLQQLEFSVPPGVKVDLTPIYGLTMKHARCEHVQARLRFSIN

Cytochrome P450 2B6 = target: T2, Cytochrome P450 2B6 (Homo sapiens, UniProt P20813); test: Inhibition of CYP2B6 in human liver microsomes; format: ADME
T2 sequence (P20813 whole entry): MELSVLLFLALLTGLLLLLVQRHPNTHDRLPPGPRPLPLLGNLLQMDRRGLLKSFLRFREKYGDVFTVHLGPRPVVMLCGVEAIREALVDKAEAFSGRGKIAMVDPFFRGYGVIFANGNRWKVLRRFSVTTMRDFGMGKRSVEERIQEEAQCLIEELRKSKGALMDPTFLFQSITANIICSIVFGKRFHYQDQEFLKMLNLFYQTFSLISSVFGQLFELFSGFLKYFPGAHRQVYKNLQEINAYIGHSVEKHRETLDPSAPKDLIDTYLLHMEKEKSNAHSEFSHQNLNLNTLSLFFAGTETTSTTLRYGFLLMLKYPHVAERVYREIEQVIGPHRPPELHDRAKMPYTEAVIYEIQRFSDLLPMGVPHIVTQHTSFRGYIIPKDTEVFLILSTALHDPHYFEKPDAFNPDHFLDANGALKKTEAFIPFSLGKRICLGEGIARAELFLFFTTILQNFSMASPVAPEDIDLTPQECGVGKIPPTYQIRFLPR

[4] = Drug level in rat intestine at 150 umol/kg, po measured measured up to 6 hrs by LC-MS/MS analysis; format: ADME, organism-based; details: in vivo
Procedure, shortened: as §1

Rattus norvegicus = test: Iron scavenging activity in 59Fe-ferritin-loaded rat assessed as iron mobilization level at 150 to 450 umol/kg, po dosed 1 hr after 59Fe-ferritin injection and measured 24 hrs after 59Fe-ferritin injection by gamma counting method relative to control; format: functional, organism-based
Procedure, shortened: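 Male SD rats, 300 g, fasted overnight, given about 1 μC 59Fe-ferritin i.v. under isoflurane. Chelator gavaged 1 h later, then rats housed in metabolic cages; food returned 1 h after dosing. Killed 24 h after 59Fe-ferritin. Urine, faeces, liver and gut gamma-counted. 8 rats per condition.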

[5] = Drug metabolism in rat bile assessed as (2S,3S,4S,5R,6R)-3,4,5-trihydroxy-6-[(2R)-2-(3-hydroxy-2-methyl-4-oxo-1-pyridyl)-3-phenylpropoxy]tetrahydropyran-2-carboxylic acid formation at 150 umol/kg, po by LC/TOF/MS/MS analysis; format: ADME, organism-based; details: in vivo
Procedure, shortened: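 Bile collected from rats after an oral dose of 150 μmol/kg. Metabolites characterised by β-glucuronidase hydrolysis and LC-TOFMS/MS. M2/M1 ratio followed over 8 h.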

[6] = Oral bioavailability in Sprague-Dawley rat at 75 umol/k measured up to 1440 mins by LC/MS/MS analysis; format: ADME, organism-based; details: in vivo, 75 umol/kg
Procedure, shortened: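 Sprague-Dawley rats (200-250 g, half male, half female, n = 8 per route), fasted about 12 h. Dosed i.v. via tail vein at 75 μmol/kg or orally at 75-600 μmol/kg. Heparinised blood taken 0-1440 min; plasma protein-precipitated with acetonitrile and assayed by LC/MS/MS; bioavailability from oral vs i.v. exposure.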

[7] = Binding affinity to Ni2+ ion assessed as affinity constant by spectrophotometric titration method
Procedure, shortened: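 Automated spectrophotometric titration with 0.1 M KOH in 0.1 pH steps, 3 min equilibration per step, 50 mm cuvette, iron complexes at ca. 40 µM. Titrated in competition with metal hydrolysis species up to pH 12.0. Hydrolysis constants taken from critical compilations. Iron spectra fitted over 400–700 nm.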

[8] = Ratio of drug level in stomach to plasma in rat at 150 umol/kg, po measured within 10 mins by LC-MS/MS analysis; format: ADME, organism-based; details: stomach and plasma
Procedure, shortened: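 SD rats (half male, half female, n = 6 per group) given a single oral 150 μmol/kg dose. Killed at 10 min, 30 min, 2 h or 6 h; tissues washed in saline, weighed and homogenised in acetonitrile/water 1:9 (125 mg/mL). Tissue levels compared with plasma.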

[9] = Apparent volume of distribution in Sprague-Dawley rat at 600 umol/kg, po measured up to 1440 mins by LC/MS/MS analysis; format: ADME, organism-based; details: in vivo, 24 h
[10] = Lipophilicity coefficient, logP of the compound in Tris buffer at pH 7.0 (100 mM/n-octanol); format: physicochemical
Procedure, shortened: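 Octanol/water partition measured between n-octanol and 100 mM Tris buffer, pH 7.0.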

[11] = Apparent clearance in Sprague-Dawley rat at 600 umol/kg, po measured up to 1440 mins by LC/MS/MS analysis; format: ADME, organism-based; details: in vivo, read-out: CL(app) (converted)
[12] = Acid dissociation constant, pKa2 of the compound over pH 1.8 to 11.0 by spectrophotometric titration method; format: physicochemical
Procedure, shortened: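 Automated spectrophotometric titration with 0.1 M KOH in 0.1 pH-unit steps. Reading accepted as stable when drift was <0.01 pH unit after a 1.5 min incubation. 10 mm path length cuvette. Spectra fitted by computer to obtain the pKa values.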

Mus musculus [13] = test: Toxicity in mouse assessed as reduction in monocytes counts at 200 mg/kg, po dosed once daily for 2 months as 5 days per week schedule; details: in vivo, 120 h
[14] = Drug metabolism in human liver microsomes assessed as oxidative metabolism incubated for 1 hr relative to deferiprone; format: ADME, Microsome

For Cc1c(O)c(O)cc[n+]1[C@@H](CO)Cc1ccccc1.[Cl-], which Activity (Mus musculus [1]) is on record?
The Activity was “Non-Toxic”.

What about the Activity [2] of the same compound?
Its Activity is “Non-Toxic”.

What about the Drug uptake [3] of the same compound?
Its Drug uptake is “Not Active”.

What about the IC50 (Cytochrome P450 1A2) of the same compound?
Its IC50 is greater than 200 µM.

What about the IC50 (Cytochrome P450 2B6) of the same compound?
Its IC50 is greater than 200 µM.

And the Drug uptake [4]?
Its Drug uptake is “Not Active”.

What about the Activity (Rattus norvegicus) of the same compound?
Its Activity is “Dose-dependent effect”.

And the Drug metabolism [5]?
The Drug metabolism was “Metabolite_Detected”.

And the bioavailability [6]?
The bioavailability was 82.6%.

And the log K [7]?
Its log K is 6.92.

And the Kp at 10 min [8]?
Its Kp at 10 min is 3.3 to 8.8.

And the Vz [9]?
The Vz was 4.29 L/kg.

And the logD [10]?
The logD was 0.62.

What about the CL/F [11] of the same compound?
Its CL/F is 15.2 mL/min/kg.

And the pKa [12]?
Its pKa is 9.9.

What about the Activity (Mus musculus [13]) of the same compound?
The Activity was “Non-Toxic”.

What about the Drug metabolism [14] of the same compound?
The Drug metabolism was “Metabolite_Detected”.
